In ChEMBL document CHEMBL1275427, “Antimicrobial susceptibilities of geographically diverse clinical human isolates of Leptospira” (2008):
In brackets after ≈: the same amount, converted by molar mass.

Experiments:
Type in all cases: functional
[1] = Antimicrobial activity against Leptospira interrogans serovar Bataviae isolate 1 by broth microdilution method
Procedure, shortened: (§1)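 Strains grown 7 days in EMJH medium at 30°C; inoculum counted by Petroff-Hausser chamber under dark-field microscopy and added at 2 × 10^6 organisms/ml. Twofold serial dilutions in EMJH, final 32.0 to 0.016 μg/ml (units/ml for penicillin), 96-well round-bottom plates, 30°C. alamarBlue added day 3; colour read day 5. MIC is lowest concentration without blue-to-pink change. Triplicate runs, median reported; L. interrogans Icterohaemorrhagiae quality control.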

[2] = Antimicrobial activity against Leptospira interrogans serovar Icterohaemorrhagiae isolate 9 by broth microdilution method; procedure, shortened: as §1
[3] = Antimicrobial activity against Leptospira interrogans serovar Pomona isolate 4 by broth microdilution method; procedure, shortened: as §1
[4] = Antimicrobial activity against Leptospira interrogans serovar Pyrogenes isolate 5 by broth microdilution method; procedure, shortened: as §1
[5] = test system: Leptospira weilii; assay: Antimicrobial activity against Leptospira weilii isolate 6 by broth microdilution method; procedure, shortened: as §1
[6] = Antimicrobial activity against Leptospira interrogans isolate 7 by broth microdilution method
Procedure, shortened: (§2)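 Serial twofold dilutions in EMJH medium, final 32.0 to 0.016 μg/ml (units/ml for penicillin). Inoculum from 7-day EMJH cultures grown at 30°C, counted by Petroff-Hausser chamber under dark-field microscopy, added at 2 × 10^6 organisms/ml. Plates incubated at 30°C; alamarBlue added on day 3 and colour read on day 5. MIC is the lowest concentration without blue-to-pink change; median of triplicate runs.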

[7] = test system: Leptospira kirschneri serovar Grippotyphosa; assay: Antimicrobial activity against Leptospira kirschneri serovar Grippotyphosa isolate 13 by broth microdilution method; procedure, shortened: as §2
[8] = Antimicrobial activity against Leptospira interrogans serovar Icterohaemorrhagiae isolate 10 by broth microdilution method; procedure, shortened: as §1
[9] = test system: Leptospira weilii; assay: Antimicrobial activity against Leptospira weilii isolate 8 by broth microdilution method; procedure, shortened: as §1
[10] = Antimicrobial activity against Leptospira interrogans serovar Grippotyphosa isolate 2 by broth microdilution method; procedure, shortened: as §2
[11] = Antimicrobial activity against Leptospira interrogans serovar Icterohaemorrhagiae isolate 3 by broth microdilution method; procedure, shortened: as §1
[12] = Antimicrobial activity against Leptospira interrogans serovar Canicola isolate 11 by broth microdilution method; procedure, shortened: as §1
[13] = Antimicrobial activity against Leptospira interrogans serovar Pomona isolate 12 by broth microdilution method; procedure, shortened: as §1
[14] = Leptospira interrogans, isolate 1, read-out: MIC
[15] = Leptospira interrogans, isolate 9, read-out: MIC
[16] = Leptospira interrogans, isolate 4, read-out: MIC
[17] = Leptospira interrogans, isolate 5, read-out: MIC
[18] = Leptospira weilii, isolate 6, read-out: MIC
[19] = Leptospira interrogans, isolate 7, read-out: MIC
[20] = Leptospira kirschneri, isolate 13, read-out: MIC
[21] = Leptospira interrogans, isolate 10, read-out: MIC
[22] = Leptospira weilii, isolate 8, read-out: MIC
[23] = Leptospira interrogans, isolate 3, read-out: MIC
[24] = Leptospira interrogans, isolate 11, read-out: MIC
[25] = Leptospira interrogans, isolate 12, read-out: MIC

Compound | MIC [1, 14] | MIC [2, 15] | MIC [3, 16] | MIC [4, 17] | MIC [5, 18] | MIC [6, 19] | MIC [7, 20] | MIC [8, 21] | MIC [9, 22] | MIC [10] | MIC [11, 23] | MIC [12, 24] | MIC [13, 25] | other results
CC1(C)S[C@@H]2[C@H](NC(=O)[C@H](N)c3ccccc3)C(=O)N2[C@H]1C(=O)O [AMPICILLIN] | < 0.016 µg/mL | < 0.016 µg/mL | < 0.016 µg/mL | < 0.016 µg/mL | < 0.016 µg/mL | < 0.016 µg/mL | < 0.016 µg/mL | < 0.016 µg/mL | < 0.016 µg/mL | < 0.016 µg/mL | < 0.016 µg/mL | < 0.016 µg/mL | < 0.016 µg/mL | –
CC[C@H]1OC(=O)[C@H](C)[C@@H](O[C@H]2C[C@@](C)(OC)[C@@H](O)[C@H](C)O2)[C@H](C)[C@@H](O[C@@H]2O[C@H](C)C[C@H](N(C)C)[C@H]2O)[C@](C)(O)C[C@@H](C)CN(C)[C@H](C)[C@@H](O)[C@]1(C)O [AZITHROMYCIN] | < 0.016 µg/mL | < 0.016 µg/mL | < 0.016 µg/mL | < 0.016 µg/mL | < 0.016 µg/mL | < 0.016 µg/mL | < 0.016 µg/mL | < 0.016 µg/mL | < 0.016 µg/mL | < 0.016 µg/mL | < 0.016 µg/mL | < 0.016 µg/mL | < 0.016 µg/mL | –
CO/N=C(\C(=O)N[C@@H]1C(=O)N2C(C(=O)[O-])=C(C[N+]3(C)CCCC3)CS[C@H]12)c1csc(N)n1 [CEFEPIME] | < 0.016 µg/mL | < 0.016 µg/mL | < 0.016 µg/mL | < 0.016 µg/mL | < 0.016 µg/mL | < 0.016 µg/mL | < 0.016 µg/mL | < 0.016 µg/mL | < 0.016 µg/mL | < 0.016 µg/mL | < 0.016 µg/mL | < 0.016 µg/mL | < 0.016 µg/mL | –
CO/N=C(\C(=O)N[C@@H]1C(=O)N2C(C(=O)O)=C(COC(C)=O)CS[C@H]12)c1csc(N)n1 [CEFOTAXIME] | < 0.016 µg/mL | < 0.016 µg/mL | < 0.016 µg/mL | < 0.016 µg/mL | 0.03 µg/mL (≈ 0.0659 µM) | 0.03 µg/mL (≈ 0.0659 µM) | < 0.016 µg/mL | < 0.016 µg/mL | 0.03 µg/mL (≈ 0.0659 µM) | 0.03 µg/mL (≈ 0.0659 µM) | < 0.016 µg/mL | < 0.016 µg/mL | < 0.016 µg/mL | –
CO/N=C(\C(=O)N[C@@H]1C(=O)N2C(C(=O)O)=C(CSc3nc(=O)c(O)nn3C)CS[C@H]12)c1csc(N)n1 [CEFTRIAXONE] | 0.03 µg/mL (≈ 0.0541 µM) | < 0.016 µg/mL | 0.06 µg/mL (≈ 0.108 µM) | < 0.016 µg/mL | 0.06 µg/mL (≈ 0.108 µM) | 0.06 µg/mL (≈ 0.108 µM) | < 0.016 µg/mL | < 0.016 µg/mL | 0.03 µg/mL (≈ 0.0541 µM) | 0.06 µg/mL (≈ 0.108 µM) | < 0.016 µg/mL | 0.03 µg/mL (≈ 0.0541 µM) | < 0.016 µg/mL | –
O=C(O)c1cn(C2CC2)c2cc(N3CCNCC3)c(F)cc2c1=O [CIPROFLOXACIN] | 0.125 µg/mL (≈ 0.377 µM) | 0.125 µg/mL (≈ 0.377 µM) | 0.25 µg/mL (≈ 0.754 µM) | 0.125 µg/mL (≈ 0.377 µM) | 0.125 µg/mL (≈ 0.377 µM) | 0.125 µg/mL (≈ 0.377 µM) | 0.03 µg/mL (≈ 0.0905 µM) | 0.125 µg/mL (≈ 0.377 µM) | 0.125 µg/mL (≈ 0.377 µM) | 0.125 µg/mL (≈ 0.377 µM) | 0.125 µg/mL (≈ 0.377 µM) | 0.06 µg/mL (≈ 0.181 µM) | 0.06 µg/mL (≈ 0.181 µM) | –
CC[C@H]1OC(=O)[C@H](C)[C@@H](O[C@H]2C[C@@](C)(OC)[C@@H](O)[C@H](C)O2)[C@H](C)[C@@H](O[C@@H]2O[C@H](C)C[C@H](N(C)C)[C@H]2O)[C@](C)(OC)C[C@@H](C)C(=O)[C@H](C)[C@@H](O)[C@]1(C)O [CLARITHROMYCIN] | < 0.016 µg/mL | < 0.016 µg/mL | < 0.016 µg/mL | < 0.016 µg/mL | < 0.016 µg/mL | < 0.016 µg/mL | < 0.016 µg/mL | < 0.016 µg/mL | < 0.016 µg/mL | < 0.016 µg/mL | < 0.016 µg/mL | < 0.016 µg/mL | < 0.016 µg/mL | –
C[C@H]1c2cccc(O)c2C(=O)C2=C(O)[C@]3(O)C(=O)C(C(N)=O)=C(O)[C@@H](N(C)C)[C@@H]3[C@@H](O)[C@@H]21.O [DOXYCYCLINE] | 1 µg/mL | 0.25 µg/mL | 2 µg/mL | 1 µg/mL | 0.5 µg/mL | 0.25 µg/mL | < 0.016 µg/mL | 0.5 µg/mL | 0.5 µg/mL | 1 µg/mL | 2 µg/mL | 0.06 µg/mL | 0.06 µg/mL | –
C[C@H]1COc2c(N3CCN(C)CC3)c(F)cc3c(=O)c(C(=O)O)cn1c23.C[C@H]1COc2c(N3CCN(C)CC3)c(F)cc3c(=O)c(C(=O)O)cn1c23.O [LEVOFLOXACIN] | 0.06 µg/mL | 0.125 µg/mL | 0.125 µg/mL | 0.06 µg/mL | 0.06 µg/mL | 0.06 µg/mL | < 0.016 µg/mL | 0.125 µg/mL | 0.125 µg/mL | 0.06 µg/mL | 0.06 µg/mL | 0.03 µg/mL | < 0.016 µg/mL | –
COc1c(N2C[C@@H]3CCCN[C@@H]3C2)c(F)cc2c(=O)c(C(=O)O)cn(C3CC3)c12 [MOXIFLOXACIN] | 0.06 µg/mL (≈ 0.149 µM) | 0.125 µg/mL (≈ 0.311 µM) | 0.125 µg/mL (≈ 0.311 µM) | 0.06 µg/mL (≈ 0.149 µM) | 0.06 µg/mL (≈ 0.149 µM) | 0.06 µg/mL (≈ 0.149 µM) | 0.03 µg/mL (≈ 0.0747 µM) | 0.125 µg/mL (≈ 0.311 µM) | 0.125 µg/mL (≈ 0.311 µM) | 0.06 µg/mL (≈ 0.149 µM) | 0.06 µg/mL (≈ 0.149 µM) | 0.03 µg/mL (≈ 0.0747 µM) | < 0.016 µg/mL | –
CC1(C)S[C@@H]2[C@H](NC(=O)Cc3ccccc3)C(=O)N2[C@H]1C(=O)O [PENICILLIN G] | – | – | – | – | – | – | – | – | – | – | – | – | – | MIC [1]: <0.016 U/ml; MIC [2]: <0.016 U/ml; MIC [3]: 0.06 U/ml; MIC [4]: <0.016 U/ml; MIC [5]: 0.03 U/ml; MIC [6]: 0.06 U/ml; MIC [7]: 0.125 U/ml; MIC [8]: <0.016 U/ml; MIC [9]: 0.06 U/ml; MIC [11]: <0.016 U/ml; MIC [12]: 0.25 U/ml; MIC [13]: 0.06 U/ml
CN(C)[C@@H]1C(O)=C(C(N)=O)C(=O)[C@@]2(O)C(O)=C3C(=O)c4c(O)cccc4[C@@](C)(O)[C@H]3C[C@@H]12 [TETRACYCLINE] | 1 µg/mL (≈ 2.25 µM) | 1 µg/mL (≈ 2.25 µM) | 2 µg/mL (≈ 4.5 µM) | 4 µg/mL (≈ 9 µM) | 1 µg/mL (≈ 2.25 µM) | 1 µg/mL (≈ 2.25 µM) | < 0.016 µg/mL | 0.5 µg/mL (≈ 1.13 µM) | 0.5 µg/mL (≈ 1.13 µM) | 1 µg/mL (≈ 2.25 µM) | 4 µg/mL (≈ 9 µM) | 0.125 µg/mL (≈ 0.281 µM) | 0.125 µg/mL (≈ 0.281 µM) | –
